TDP2 inh – human TDP2 enzyme inhibitors, primary screen, biochemical, epi absorbance, recombinant enzyme; T5PNP hydrolysis, p-nitrophenol absorbance 415 nm; inhibition, % at 12.8 µM; 370,000 compounds, 0.34% hits; AID 720702, 2013;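 active = inhibition above the mean of all tested compounds plus 3 SD, set per campaign, cut at about 25% in these data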;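 note: 0% = DMSO with enzyme and 100% = buffer with substrate but no TDP2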
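Assay system: recombinant human TDP2 / Reagent: T5PNP substrate at 5 mM, a TopII-DNA adduct mimic / Measured by: epi absorbance from released p-nitrophenol / Evaluation: % inhibition relative to enzyme-containing and enzyme-free wells / Control set: enzyme-free and DMSO wells / Replicates: each compound tested once, singlicate / Schedule: enzyme reaction with compound for 2 h at 37 °C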
PAD4 FP inh – human PAD4 inhibitors, primary screen, biochemical, fluorescence polarization, 1536-well format | 330,000 compounds, 0.41% hits | inhibition, % at 6.36 µM | recombinant PAD4, RCA probe fluorescence polarization | Protein-arginine deiminase type-4 (Homo sapiens), Q9UM07 | AID 485272, 2010;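 active = percent inhibition above a cutoff equal to the mean of all tested compounds plus 3 SD, cut at about 15% in these data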;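 note: 0% = PAD4 with RCA probe and DMSO and 100% = probe without PAD4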
eLon inh – inhibitors of E. coli Lon protease, primary screen, biochemical, fluorescence polarization. purified E. coli Lon protease. inhibition, % at 7.94 µM. 360,000 compounds, 0.42% hits; in the data active = inhibition above about 13%, passing the limit was not always enough;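 note: 0% = enzyme with probe and DMSO and 100% = no enzyme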
GSTO1 counter – inhibitors of recombinant GSTO1, primary screen, counter-screen for RBBP9 inhibitor project, biochemical, fluorescence polarization; Glutathione S-transferase omega-1 (Homo sapiens), P78417; activity-based probe fluorescence polarization; inhibition, % at 5.96 µM; 300,000 compounds, 1.1% hits;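 active = inhibition above the campaign mean inhibition plus 3 SD, cut at about 35% in these data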;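 note: 0% = GSTO1-1 with DMSO and 100% = wells lacking GSTO1-1 enzyme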
PRMT1 FP inh – PRMT1 methyltransferase inhibitors, primary screen, biochemical, fluorescence polarization. Protein arginine N-methyltransferase 1 (Homo sapiens), Q99873. recombinant PRMT1, activity-based probe fluorescence polarization. inhibition, % at 2.79 µM. 370,000 compounds, 1.3% hits;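 active = inhibition above about 21% made by adding two undisclosed values, limit read from the data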
* hit, by the source's call; x = not tested or not shown. Rows were chosen to be rich in hits. Some 2.5% of all compounds tested hit in one or more screens of this group.

SMILES | TDP2 inh | PAD4 FP inh | eLon inh | GSTO1 counter | PRMT1 FP inh
CC(=O)OC1=C(O)C(=O)c2ccccc2C1=O | x | -3 | x | 59* | x
CCc1ccc(C(=O)NC(=S)Nc2ccc(N3CCOCC3)cc2)cc1 | 3 | -3 | 1 | -2 | 6
CCCCOc1ccc(-c2c(C(=O)Nc3ccccc3)c(C)[nH]c(=S)c2C#N)cc1 | 0 | -8 | 3 | -2 | 23*
Cc1nnc(NN)n(N)c1=O | -9 | 2 | -1 | 37* | 2
O=C(CCn1c(=S)oc2ccccc21)Nc1cc([N+](=O)[O-])ccc1F | 3 | 0 | 2 | -6 | 5
CCCOc1ccc(N2C(=O)CC(SCCN)C2=O)cc1 (stereo unspecified) | -7 | -2 | -2 | 1 | 22*
C[C@@H]1C[C@H](O)CCCCCC(=O)Cc2cc(O)cc(O)c2C(=O)O1 | -4 | x | x | x | -1
COc1ccc2c(c1)CCCN2C(=O)C1CCCN(S(=O)(=O)c2ccc(Cl)s2)C1 (stereo unspecified) | 9 | x | x | x | -4
CCOc1cc(C(c2c(C)[nH][nH]c2=O)c2c(C)[nH][nH]c2=O)ccc1OS(=O)(=O)c1ccc(C)cc1 | -1 | -7 | -4 | -19 | 0
CC(Cc1ccc(O)c(O)c1)C(C)Cc1ccc(O)c(O)c1 (stereo unspecified) | x | -4 | x | 52* | x
CC(=O)N[C@H]1C[C@@H]2O[C@H](CO)CC[C@@H]2O[C@@H]1CCc1ccc(-c2ccc(F)cc2)cc1 | -2 | x | x | x | 1
c1cc2c3c(cccc3c1)NC(c1ccc3c(c1)OCO3)N2 | 7 | -6 | -3 | 35* | 2
CCc1nnc(NC(=O)CSc2sc3c(O)cc(=O)[nH]c3c2C#N)s1 | 25* | -11 | -23 | 48* | 42*
O=C(NCc1ccco1)c1nc2nc(-c3cccs3)cc(C(F)(F)F)n2n1 | -12 | -5 | -10 | 7 | 23*
Cc1ccc(S(=O)(=O)Nc2cc(C(C(=O)OC(C)C)C(=O)C(F)(F)F)c(O)c3ccccc23)c(C)c1 (stereo unspecified) | 10 | 8 | 8 | 44* | 25*
S=c1[nH]nc(-c2n[nH]c3c2CCC3)n1N=Cc1c[nH]c2ccccc12 | -3 | x | x | x | 22*
CCCCc1sc(-c2c(C#N)c(N)nc3c2CCCCC3)cc1[N+](=O)[O-] | -6 | -1 | -5 | 5 | -1
Cc1c(C(=O)Nc2cccc(F)c2)cnn1-c1ccccc1 | -15 | 5 | 5 | 2 | 2
c1nc(NCC2CCCCO2)c2cc(-c3ccc4c(c3)OCO4)ccc2n1 (stereo unspecified) | 8 | x | x | x | 0
COCC(=O)OC1CCn2c1nc1c2C(=O)C(C)=C(NC(C)=O)C1=O (stereo unspecified) | 89* | x | -2 | x | -2
N[C@@H](C(=O)N[C@@H]1C(=O)N2C(C(=O)O)=C(Cl)CS[C@H]12)c1ccccc1 | -3 | 2 | 4 | 2 | 46*
COc1ccccc1NC(=O)CN1CCN(CC(=O)Nc2ccc3c(c2)OCO3)CC1 | 7 | -14 | -5 | 21 | 1
Cc1cccn2c(=O)c3cc(C#N)c(=NC(=O)c4ccccc4)n(Cc4ccco4)c3nc12 | -14 | 2 | -1 | -10 | 24*
Cc1ccc(S(=O)(=O)N(C)[C@H]2C[C@H]3c4[nH]c5cccc(-c6ccccc6)c5c4CCN3C(=O)[C@H]2[C@H](C)O)cc1 | -10 | x | x | x | 0
COC(=O)[C@]1(Sc2ccc(C)cc2)CC(=O)N[C@@H]1c1ccco1 | -4 | x | 0 | x | 21*
SMILES | TDP2 inh | PAD4 FP inh | eLon inh | GSTO1 counter | PRMT1 FP inh
O=[N+]([O-])c1cc(CN2CCCC2)c2cccnc2c1O | x | -24 | 3 | 47* | x
CN(C)c1ccc2nc3ccc(=[N+](C)C)cc-3sc2c1 | 21 | -3 | 5 | 36* | 7
CC1CN2C(c3ccc([N+](=O)[O-])cc3)=CSC2=N1 (stereo unspecified) | 1 | 1 | -3 | -1 | 22*
Cn1nnnc1SCC1=C(C(=O)O)N2C(=O)C(NC(=O)Cn3nc(C(F)F)cc3C3CC3)C2SC1 (stereo unspecified) | 10 | -7 | 3 | 2 | 24*
COC(=O)[C@]1(CNC(C)=O)CC(=O)N(Cc2ccc(Cl)cc2)[C@@H]1c1ccc(OC)cc1 | -18 | x | x | x | -5
Cc1ccccc1CN1CCCCC(NC(=O)c2ccc(-c3ccccc3)cc2)C1=O (stereo unspecified) | 0 | x | x | x | -11
CCCc1cc(=O)oc2c(C)c(OCC(=O)Nc3ccc(CN4CCOCC4)cc3)ccc12 | 7 | -4 | -1 | -3 | 0

Assay outcomes as filed in PubChem.
